Data on 25 compounds can be found in ChEMBL document CHEMBL1135543, “Alpha(1)-adrenoceptor antagonists. 4. Pharmacophore-based design, synthesis, and biological evaluation of new imidazo-, benzimidazo-, and indoloarylpiperazine derivatives” (J Med Chem, 2002).

For assay [1], the target named is T1, 5-hydroxytryptamine receptor 1A (Rattus norvegicus, UniProt P19327).
T1 sequence (P19327 whole entry): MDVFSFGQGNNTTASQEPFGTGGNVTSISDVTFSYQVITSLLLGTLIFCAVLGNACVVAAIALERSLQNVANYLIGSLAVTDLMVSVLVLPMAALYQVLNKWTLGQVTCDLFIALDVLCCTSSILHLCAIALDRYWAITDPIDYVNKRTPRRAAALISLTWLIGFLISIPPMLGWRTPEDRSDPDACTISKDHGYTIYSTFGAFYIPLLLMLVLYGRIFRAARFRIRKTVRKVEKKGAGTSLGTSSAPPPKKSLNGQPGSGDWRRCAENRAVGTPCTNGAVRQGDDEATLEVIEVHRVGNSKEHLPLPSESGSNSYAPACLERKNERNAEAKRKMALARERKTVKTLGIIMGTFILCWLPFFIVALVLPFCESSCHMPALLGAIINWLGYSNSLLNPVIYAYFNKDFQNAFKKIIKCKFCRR
The assay is described as follows: Binding affinity against 5-hydroxytryptamine 1A receptor by displacing [3H]8-OH-DPAT radioligand in rat cortex membrane. It counts as cell membranes. In a few lines:
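Rat cortex membranes, pre-incubated 10 min at 37 °C to remove endogenous 5-HT, stored at –80 °C, then resuspended in 50 mM Tris-HCl pH 7.4 (0.2–0.3 mg protein). GF/C filtration, scintillation counting.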

In assay [2] the target is T2, Adrenergic receptor alpha-2 (Rattus norvegicus, UniProt P22086+P19328+P22909).
T2 sequence (P22086 whole entry): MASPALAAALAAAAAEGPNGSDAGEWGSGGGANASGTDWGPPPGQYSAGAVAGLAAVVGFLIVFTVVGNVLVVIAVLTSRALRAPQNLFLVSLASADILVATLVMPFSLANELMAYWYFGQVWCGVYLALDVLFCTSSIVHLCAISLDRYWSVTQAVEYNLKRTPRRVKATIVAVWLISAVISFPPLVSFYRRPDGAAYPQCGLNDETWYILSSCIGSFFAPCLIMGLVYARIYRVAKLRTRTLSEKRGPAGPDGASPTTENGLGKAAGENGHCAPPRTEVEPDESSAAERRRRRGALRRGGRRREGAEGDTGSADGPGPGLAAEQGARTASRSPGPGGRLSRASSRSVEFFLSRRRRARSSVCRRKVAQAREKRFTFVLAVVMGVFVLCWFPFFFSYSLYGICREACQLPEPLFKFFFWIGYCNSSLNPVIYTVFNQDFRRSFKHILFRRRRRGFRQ
T2 sequence (P19328 whole entry): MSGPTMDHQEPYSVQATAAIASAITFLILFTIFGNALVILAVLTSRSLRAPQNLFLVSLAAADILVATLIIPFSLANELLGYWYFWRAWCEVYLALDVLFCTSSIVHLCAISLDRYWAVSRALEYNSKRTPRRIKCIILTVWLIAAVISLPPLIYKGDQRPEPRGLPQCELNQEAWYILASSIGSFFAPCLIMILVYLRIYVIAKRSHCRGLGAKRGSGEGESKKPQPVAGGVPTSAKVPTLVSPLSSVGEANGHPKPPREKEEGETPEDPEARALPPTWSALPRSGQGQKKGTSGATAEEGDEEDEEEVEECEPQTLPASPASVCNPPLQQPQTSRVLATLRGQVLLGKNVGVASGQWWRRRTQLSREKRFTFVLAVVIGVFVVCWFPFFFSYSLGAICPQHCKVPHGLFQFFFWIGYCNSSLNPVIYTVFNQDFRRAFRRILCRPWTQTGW
T2 sequence (P22909 whole entry): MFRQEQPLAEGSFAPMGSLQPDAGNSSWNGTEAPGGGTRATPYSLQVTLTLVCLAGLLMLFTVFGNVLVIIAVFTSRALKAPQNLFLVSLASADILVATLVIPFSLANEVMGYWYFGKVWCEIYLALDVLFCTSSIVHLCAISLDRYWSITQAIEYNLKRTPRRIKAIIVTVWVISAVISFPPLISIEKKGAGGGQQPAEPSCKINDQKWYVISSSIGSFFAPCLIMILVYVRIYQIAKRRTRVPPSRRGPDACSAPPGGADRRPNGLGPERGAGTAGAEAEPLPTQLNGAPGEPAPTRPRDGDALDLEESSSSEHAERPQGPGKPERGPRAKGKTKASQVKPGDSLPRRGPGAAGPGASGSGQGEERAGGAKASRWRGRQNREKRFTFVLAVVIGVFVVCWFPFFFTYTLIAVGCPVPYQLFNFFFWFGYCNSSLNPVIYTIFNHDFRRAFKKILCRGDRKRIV
The experiment in a line: Binding affinity against Alpha-2 adrenergic receptor by displacing [3H]rauwolscine radioligand in rat cortex membrane. The format is cell membranes, Brain.

Assay [3] has as its target T3, Adrenergic receptor alpha-1 (Rattus norvegicus, UniProt P15823+P23944+P43140).
T3 sequence (P15823 whole entry): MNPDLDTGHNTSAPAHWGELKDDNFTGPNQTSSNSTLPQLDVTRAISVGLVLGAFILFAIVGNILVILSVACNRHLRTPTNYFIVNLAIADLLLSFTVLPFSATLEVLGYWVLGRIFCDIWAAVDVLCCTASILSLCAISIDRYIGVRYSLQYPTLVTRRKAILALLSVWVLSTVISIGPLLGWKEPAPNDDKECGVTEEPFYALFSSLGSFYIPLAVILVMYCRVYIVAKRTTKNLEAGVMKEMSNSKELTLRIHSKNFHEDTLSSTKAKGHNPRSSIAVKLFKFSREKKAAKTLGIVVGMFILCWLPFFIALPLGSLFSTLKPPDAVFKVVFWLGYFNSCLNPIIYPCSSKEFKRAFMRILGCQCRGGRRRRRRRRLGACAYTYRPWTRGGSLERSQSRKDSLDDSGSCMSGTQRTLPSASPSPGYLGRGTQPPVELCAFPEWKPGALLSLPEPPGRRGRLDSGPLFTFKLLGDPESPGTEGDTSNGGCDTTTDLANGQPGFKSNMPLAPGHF
T3 sequence (P23944 whole entry): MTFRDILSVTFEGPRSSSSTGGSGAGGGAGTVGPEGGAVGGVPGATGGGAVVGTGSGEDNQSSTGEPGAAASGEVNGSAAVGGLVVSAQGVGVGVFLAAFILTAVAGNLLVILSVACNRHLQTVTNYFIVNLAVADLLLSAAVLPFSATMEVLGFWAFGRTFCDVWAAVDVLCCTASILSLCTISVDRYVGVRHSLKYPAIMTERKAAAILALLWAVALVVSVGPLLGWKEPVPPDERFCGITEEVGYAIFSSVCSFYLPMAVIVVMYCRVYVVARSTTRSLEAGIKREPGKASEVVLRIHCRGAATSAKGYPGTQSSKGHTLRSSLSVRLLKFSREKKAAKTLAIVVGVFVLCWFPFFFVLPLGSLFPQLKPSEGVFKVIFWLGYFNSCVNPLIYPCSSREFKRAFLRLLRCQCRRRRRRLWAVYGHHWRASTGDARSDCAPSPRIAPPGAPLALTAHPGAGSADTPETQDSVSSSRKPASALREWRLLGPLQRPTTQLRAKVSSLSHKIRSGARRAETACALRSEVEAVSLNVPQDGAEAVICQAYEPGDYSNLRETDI
T3 sequence (P43140 whole entry): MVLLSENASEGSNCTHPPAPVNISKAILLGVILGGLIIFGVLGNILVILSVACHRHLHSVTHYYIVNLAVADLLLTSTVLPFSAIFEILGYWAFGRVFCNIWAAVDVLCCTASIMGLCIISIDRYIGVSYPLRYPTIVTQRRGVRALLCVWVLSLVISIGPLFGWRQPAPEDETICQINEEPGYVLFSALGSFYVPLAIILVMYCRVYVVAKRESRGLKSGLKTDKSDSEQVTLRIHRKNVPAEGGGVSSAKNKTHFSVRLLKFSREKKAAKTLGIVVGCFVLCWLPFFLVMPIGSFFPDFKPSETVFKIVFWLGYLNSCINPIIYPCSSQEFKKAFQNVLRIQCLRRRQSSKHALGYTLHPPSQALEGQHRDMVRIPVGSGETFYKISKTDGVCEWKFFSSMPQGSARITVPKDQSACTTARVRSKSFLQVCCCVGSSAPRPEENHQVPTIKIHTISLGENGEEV
The assay is described as follows: Binding affinity against Alpha-1 adrenergic receptor by displacing [3H]-prazosin radioligand in rat cortex membrane. It counts as cell membranes, Brain. In a few lines:
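Rat cerebral cortex membranes washed in 50 mM Tris-HCl pH 7.7 with 5 mM EDTA, stored at –80 °C, then assayed in 50 mM Tris-HCl pH 7.7 (0.2–0.3 mg protein). Incubation 60 min at 25 °C with 0.1 nM [3H]prazosin; nonspecific binding defined with 1 μM prazosin. Seven displacer concentrations in triplicate, GF/C filtration. IC50 by log-probit, Ki by Cheng–Prusoff (Kd 0.24 nM).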

The target of assay [4] is T3, Adrenergic receptor alpha-1. The experiment in a line: Binding affinity against Alpha-1 adrenergic receptor by displacing [3H]prazosin radioligand in rat cortex membrane. It counts as cell membranes, Brain.

Molecules are shown by their SMILES.

As to `O=c1ccc(-n2ccnc2)nn1CCCCCN1CCN(c2ccccc2Cl)CC1`, the inhibition constant (Ki) in assay [1] stood at 323 nM; in assay [2], 134 nM; in assay [3], 23.3 nM.

Turning to `O=c1ccc(-n2cnc3ccccc32)nn1CCCCCCCN1CCN(c2ccccc2Cl)CC1`, the values for the inhibitory constant (Ki) in assay [1], in assay [2] and in assay [3] were 182 nM, 10.3 nM and 1 nM, respectively.

As for `O=c1ccc(-n2ccnc2)nn1CCN1CCN(c2ccccc2Cl)CC1`, the figures for the inhibition constant (Ki) in assay [2] and in assay [3] were 2072 nM and 472 nM, respectively.

In turn, `O=c1ccc(-n2cnc3ccccc32)nn1CCCN1CCN(c2ccccc2Cl)CC1` showed a Ki in assay [1] of 461 nM.

Regarding `O=c1ccc(-n2cnc3ccccc32)nn1CCCCCCN1CCN(c2ccccc2Cl)CC1`, the inhibitory constant (Ki) is 617 nM in assay [1], 31.5 nM in assay [2] and 15.1 nM in assay [3].

For `O=c1ccc(-n2cnc3ccccc32)nn1CCCCN1CCN(c2ccccc2Cl)CC1`, the Ki is 181 nM in assay [1], 5.8 nM in assay [2] and 1.3 nM in assay [3].

In the case of `COc1ccccc1N1CCN(CCCCCCCn2nc(-n3ccnc3)ccc2=O)CC1`, the Ki in assay [1] is 98.7 nM; in assay [2], 76.5 nM; in assay [4], 6 nM.

With `COc1ccccc1N1CCN(CCCn2nc(-n3cnc4ccccc43)ccc2=O)CC1`, in assay [1], the affinity, expressed as Ki, was 382 nM. In other words, the sub-micromolar range.

For `O=c1ccc(-n2cnc3ccccc32)nn1CCN1CCN(c2ccccc2Cl)CC1`, the figures for the Ki in assay [1], in assay [2] and in assay [3] were 1010 nM, 265 nM and 70.4 nM, respectively.

Regarding `O=c1ccc(-n2ccnc2)nn1CCCN1CCN(c2ccccc2Cl)CC1`, the affinity in assay [1], expressed as Ki, was 617 nM.

In the case of `COc1ccccc1N1CCN(CCCCCCn2nc(-n3ccc4ccccc43)ccc2=O)CC1`, the Ki worked out at 514 nM in assay [1], 104 nM in assay [2] and 2.8 nM in assay [3].

As for `COc1ccccc1N1CCN(CCCCCn2nc(-n3cnc4ccccc43)ccc2=O)CC1`, the results for the inhibitory constant (Ki) in assay [1], in assay [2] and in assay [3] were 127 nM, 30.5 nM and 3.1 nM, respectively.

As to `O=c1ccc(-n2ccnc2)nn1CCCCCCN1CCN(c2ccccc2Cl)CC1`, the Ki was 138 nM in assay [2] and 29.7 nM in assay [3].

In assay [1], `COc1ccccc1N1CCN(CCCn2nc(-n3ccnc3)ccc2=O)CC1` registered a Ki of 463 nM.

On to `O=c1ccc(-n2cnc3ccccc32)nn1CCCCCN1CCN(c2ccccc2Cl)CC1`, for which the values for the Ki in assay [1], in assay [2] and in assay [3] were 351 nM, 127 nM and 4.5 nM, respectively.

Consider `COc1ccccc1N1CCN(CCn2nc(-n3ccc4ccccc43)ccc2=O)CC1`, for which the Ki in assay [1] is 310 nM; in assay [2], 1098 nM; in assay [3], 22.7 nM.

For `COc1ccccc1N1CCN(CCCCCCCn2nc(-n3cnc4ccccc43)ccc2=O)CC1`, the inhibition constant Ki is reported as 89.8 nM in assay [2] and 1.7 nM in assay [3].

`COc1ccccc1N1CCN(CCCn2nc(-n3ccc4ccccc43)ccc2=O)CC1`: the Ki in assay [1] turned out to be 103 nM; in assay [2], 170 nM; in assay [3], 3.2 nM.

Take `COc1ccccc1N1CCN(CCCCCn2nc(-n3ccc4ccccc43)ccc2=O)CC1`: the Ki in assay [1] was 141 nM; in assay [2], 95.6 nM; in assay [3], 6.8 nM.

Take `COc1ccccc1N1CCN(CCn2nc(-n3cnc4ccccc43)ccc2=O)CC1`: the values for the Ki in assay [1], in assay [2] and in assay [3] were 541 nM, 350 nM and 33 nM, respectively.

Consider `O=c1ccc(-n2ccnc2)nn1CCCCN1CCN(c2ccccc2Cl)CC1`, for which the Ki came to 65.2 nM in assay [2] and 24.6 nM in assay [3].

Consider `COc1ccccc1N1CCN(CCCCCn2nc(-n3ccnc3)ccc2=O)CC1`, for which the Ki in assay [1] came to 223 nM; in assay [2], 427 nM; in assay [3] it was 37.5 nM.

With `COc1ccccc1N1CCN(CCCCCCn2nc(-n3cnc4ccccc43)ccc2=O)CC1`, the Ki in assay [1] was 106 nM; in assay [2] it was 113 nM; in assay [3] it was 6.4 nM.

Regarding `COc1ccccc1N1CCN(CCCCCCn2nc(-n3ccnc3)ccc2=O)CC1`, the Ki in assay [2] is reported as 131 nM; in assay [3], 52.5 nM.

Turning to `COc1ccccc1N1CCN(CCn2nc(-n3ccnc3)ccc2=O)CC1`, the figures for the Ki in assay [2] and in assay [3] were 1492 nM and 237 nM, respectively.

In general, Ki refers to a measure of affinity in units of concentration, obtained from inhibition or displacement. A higher Ki goes with lower affinity.
